Series [1] concerns the target T1, Parkinson disease protein 7 (Homo sapiens) (UniProt Q99497).
T1 sequence (whole entry): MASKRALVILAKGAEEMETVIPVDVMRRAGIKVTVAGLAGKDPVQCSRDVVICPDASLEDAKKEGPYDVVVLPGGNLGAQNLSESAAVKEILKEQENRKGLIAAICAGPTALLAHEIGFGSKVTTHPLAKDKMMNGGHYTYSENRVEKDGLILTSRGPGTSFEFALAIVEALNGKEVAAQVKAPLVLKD
The series can be described thus: Binding affinity to PARK7 in human A549 cells assessed as band shift at 5 uM incubated for 4 hrs by SDS-PAGE based fluorescence scanning immunoblotting analysis relative to control. In kind it is cell-based. In short, it runs like this: (§1)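 A549 cells incubated with probes at 5 μM final over a time course (1–24 h). For microscopy, cells on coverslips were fixed in 3.7% formaldehyde/PBS for 20 min, mounted with DAPI and imaged by confocal (63× oil). In parallel, cells were lysed for SDS-PAGE fluorescence scan and PARK7 immunoblot.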
(Immunoblotting shows a protein as a band on a membrane.)

The test system of series [2] is A549. The series is described as follows: Cellular protein labelling in human A549 cells transfected with PARK7 siRNA assessed as unspecific 55-75 kDa band formation at 5 uM incubated for 4 hrs by SDS-PAGE based fluorescence scanning immunoblotting analysis. In kind it is functional, cell-based. In short, it runs like this: (§2)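 HEK293T or A549 cells reverse-transfected with pooled PARK7 siRNA (Dharmafect 1), grown 48 h, then given probe at 5 μM final for 4 h. Lysates analysed by SDS-PAGE fluorescence scan and PARK7 immunoblot against control-transfected cells.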

The target of series [3] is T1, Parkinson disease protein 7 (Homo sapiens). The series can be described thus: Binding affinity to recombinant human PARK7 incubated for 1 hrs by coomassie staining based SDS-PAGE fluorescence scanning analysis. As to conditions: dose 0.1-10 µM.
The subject of series [4] is HEK-293T. The series can be described thus: Cellular protein labelling in HEK293T cells transfected with PARK7 siRNA assessed as unspecific 55-75 kDa band formation at 5 uM incubated for 4 hrs by SDS-PAGE based fluorescence scanning immunoblotting analysis. Type of series: functional, cell-based. As to conditions: Homo sapiens. The method, boiled down: as §2
The target of series [5] is T1, Parkinson disease protein 7 (Homo sapiens). The series is described as follows: Binding affinity to PARK7 in A549 cells assessed as band shift at 5 uM incubated for 24 hrs by SDS-PAGE based fluorescence scanning immunoblotting analysis.
Series [6] concerns A549. The series can be described thus: Cellular protein labelling in human A549 cells transfected with PARK7 siRNA assessed as PARK7 specific band formation at 5 uM incubated for 4 hrs by SDS-PAGE based fluorescence scanning immunoblotting analysis. Type of series: functional, cell-based. In short, it runs like this:
as §2

Series [7] relates to A549. The series can be described thus: Cellular protein labelling in human A549 cells assessed as unspecific 55-75 kDa band formation at 5 uM by SDS-PAGE based fluorescence scanning immunoblotting analysis. Type of series: functional, cell-based. The method, boiled down: (§3)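 Probes applied to intact HEK293T or A549 cells at 5 μM final for 24 h, then lysed. Read-out by SDS-PAGE fluorescence scan and immunoblot against PARK7, looking at the ~25 kDa labelled band, PARK7 band shift and extra bands.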

The test system of the next series is A549 (Homo sapiens). The series is described as follows: Cellular protein labelling in A549 cells assessed as unspecific 55-75 kDa band formation at 5 uM by SDS-PAGE based fluorescence scanning immunoblotting analysis.
The target in series [8] is T1, Parkinson disease protein 7 (Homo sapiens). The series can be described thus: Binding affinity to PARK7 in human A549 cells upto 10 uM incubated for 4 hrs by SDS-PAGE based fluorescence scanning immunoblotting analysis. Type of series: cell-based. In short, it runs like this: (§4)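 HEK293T or A549 cells given the Bodipy probe at 0–10 μM for 4 h, then lysed. Lysates run on 12% Bis-Tris SDS-PAGE and fluorescence-scanned. Immunoblot for PARK7 with β-actin as loading control.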

The target is the same in series [9]. The series can be described thus: Binding affinity to recombinant human PARK7 at 2 uM incubated for 1 hrs by coomassie staining based SDS-PAGE fluorescence scanning analysis relative to control.
The target is the same in series [10]. The series is described as follows: Binding affinity to PARK7 in HEK293T cells upto 10 uM incubated for 4 hrs by SDS-PAGE based fluorescence scanning immunoblotting analysis. In kind it is cell-based. In short, it runs like this: as §4
The target is the same in series [11]. The series is described as follows: Binding affinity to PARK7 in human A549 cells assessed as band shift at 5 uM incubated for 24 hrs by SDS-PAGE based fluorescence scanning immunoblotting analysis. In kind it is cell-based. In short, it runs like this: as §3
A short description of series [12]: Drug penetration in human A549 cells at 5 uM incubated for 1 hrs by DAPI staining based confocal microscopic analysis. Type of series: ADME, cell-based. As to conditions: a549, 1 h. In short, it runs like this:
as §1

Series [13] relates to HEK-293T. The series can be described thus: Cellular protein labelling in HEK293T cells transfected with PARK7 siRNA assessed as PARK7 specific band formation at 5 uM incubated for 4 hrs by SDS-PAGE based fluorescence scanning immunoblotting analysis. As to conditions: Homo sapiens. In kind it is functional, cell-based. The method, boiled down: as §2

Activity calls are given as the source filed them. The calls are words filed in the database; no cut-off is given here.

Regarding `CC1=CC(C)=[N+]2C1=C(CCCCc1cn(-c3ccc(F)c(C(=O)N4CCc5nc(NC(=O)[C@@H]6CCN(C#N)C6)sc5C4)c3)nn1)c1c(C)cc(C)n1[B-]2(F)F`, the Activity in series [1] was 100%; in series [3], “Dose-Dependent Effect”; in series [9] it was 100%. Besides, the outcome (with A549 [2]; in the series with HEK-293T [4]; in series [5]; with A549 [7]; in the series on A549 (Homo sapiens); in series [8]) was Active. Also, the result in [10] and in series [11] was Active. Further, the result in the series with A549 [6] and with HEK-293T [13] was inactive. In series [12], the Drug uptake result is recorded as “Active”.

(Values after ChEMBL document CHEMBL5506034, “Development of Inhibitors, Probes, and PROTAC Provides a Complete Toolbox to Study PARK7 in the Living Cell” (J Med Chem, 2024).)
